Like-named read-outs stand apart in the source and are kept apart here.
Assays:
[1] = human; for share of the total TTBP-TAZ metabolite concentrations: 2 h
[2] = system: PPARδ; assay: Hepatic mRNA expression; assay type: in vivo, Sprague-Dawley rat; settings: rat liver; 250 mg/kg bw/day by gavage, 7 days; vs control
How it was run: (§1)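 Male Sprague-Dawley rats (4 weeks old, 7-day quarantine) were randomised to a corn-oil control or test compound at 250 mg/kg bw/day in corn oil by oral gavage for 7 days, n = 5 per group. Liver was taken at sacrifice. mRNA was measured by quantitative real-time PCR, normalised to β2 microglobulin (B2m), with relative expression by 2−ΔΔCt. Mean ± SE reported; significance at p 0.05.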

[3] = system: VEGF; assay: Hepatic mRNA expression; assay type: in vivo, Sprague-Dawley rat; settings: rat liver; 250 mg/kg bw/day by gavage, 7 days; vs control
How it was run: as §1

[4] = system: TSH; assay: Hepatic mRNA expression; assay type: in vivo, Sprague-Dawley rat; settings: rat liver; 250 mg/kg bw/day by gavage, 7 days; vs control
How it was run: as §1

[5] = system: HIF1α; assay: Hepatic mRNA expression; assay type: in vivo, Sprague-Dawley rat; settings: rat liver; 250 mg/kg bw/day by gavage, 7 days; vs control
How it was run: as §1

[6] = system: THRβ; assay: Hepatic mRNA expression; assay type: in vivo, Sprague-Dawley rat; settings: rat liver; 250 mg/kg bw/day by gavage, 7 days; vs control
How it was run: as §1

[7] = system: LXR; assay: Hepatic mRNA expression; assay type: in vivo, Sprague-Dawley rat; settings: rat liver; 250 mg/kg bw/day by gavage, 7 days; vs control
How it was run: as §1

[8] = system: INFγ; assay: Hepatic mRNA expression; assay type: in vivo, Sprague-Dawley rat; settings: rat liver; 250 mg/kg bw/day by gavage, 7 days; vs control
How it was run: as §1

[9] = system: RXRγ; assay: Hepatic mRNA expression; assay type: in vivo, Sprague-Dawley rat; settings: rat liver; 250 mg/kg bw/day by gavage, 7 days; vs control
How it was run: as §1

[10] = system: HOMX1; assay: Hepatic mRNA expression; assay type: in vivo, Sprague-Dawley rat; settings: rat liver; 250 mg/kg bw/day by gavage, 7 days; vs control
How it was run: as §1

[11] = system: RXRβ; assay: Hepatic mRNA expression; assay type: in vivo, Sprague-Dawley rat; settings: rat liver; 250 mg/kg bw/day by gavage, 7 days; vs control
How it was run: as §1

[12] = system: RXRα; assay: Hepatic mRNA expression; assay type: in vivo, Sprague-Dawley rat; settings: rat liver; 250 mg/kg bw/day by gavage, 7 days; vs control
How it was run: as §1

[13] = system: PXR; assay: Hepatic mRNA expression; assay type: in vivo, Sprague-Dawley rat
[14] = system: ANGPTL4; assay: Hepatic mRNA expression; assay type: in vivo, Sprague-Dawley rat; settings: rat liver; 250 mg/kg bw/day by gavage, 7 days; vs control
How it was run: as §1

[15] = system: LPL; assay: Hepatic mRNA expression; assay type: in vivo, Sprague-Dawley rat; settings: rat liver; 250 mg/kg bw/day by gavage, 7 days; vs control
How it was run: as §1

[16] = system: PPARγ; assay: Hepatic mRNA expression; assay type: in vivo, Sprague-Dawley rat; settings: rat liver; 250 mg/kg bw/day by gavage, 7 days; vs control
How it was run: as §1

[17] = system: CAT; assay: Hepatic mRNA expression; assay type: in vivo, Sprague-Dawley rat; settings: rat liver; 250 mg/kg bw/day by gavage, 7 days; vs control
How it was run: as §1

[18] = In vitro microsomal incubation, human liver microsomes; settings: for share of the total TTBP-TAZ metabolite concentrations: metabolite formed from TTBP-TAZ in liver microsome incubations, target screening; for formation of 2,4,6-TBP as a result of biotransformation: human liver microsomes
[19] = system: IL-6; assay: Hepatic mRNA expression; assay type: in vivo, Sprague-Dawley rat; settings: rat liver; 250 mg/kg bw/day by gavage, 7 days; vs control
How it was run: as §1

[20] = system: PLIN; assay: Hepatic mRNA expression; assay type: in vivo, Sprague-Dawley rat; settings: rat liver; 250 mg/kg bw/day by gavage, 7 days; vs control
[21] = system: SOD1; assay: Hepatic mRNA expression; assay type: in vivo, Sprague-Dawley rat; settings: rat liver; 250 mg/kg bw/day by gavage, 7 days; vs control
How it was run: as §1

[22] = Relative body, liver and thyroid weights of exposed rats; assay type: in vivo, Sprague-Dawley rat; settings: 250 mg/kg bw/day by gavage, 7 days, vs control (Table S2)
[23] = system: TNFα; assay: Hepatic mRNA expression; assay type: in vivo, Sprague-Dawley rat; settings: rat liver; 250 mg/kg bw/day by gavage, 7 days; vs control
How it was run: as §1

[24] = In vitro microsomal incubation, rat liver microsomes; settings: for formation of 2,4,6-TBP as a result of biotransformation: rat liver microsomes
[25] = animal studies; ref Mörck et al., 2003; cited from earlier work
[26] = Occurrence of TTBP-TAZ and 2,4,6-TBP in blood and liver of orally exposed rats; parameters: species or system Sprague-Dawley rat; settings: in vivo, 250 mg/kg/day
[27] = system: AOX1; assay: Hepatic mRNA expression; assay type: in vivo, Sprague-Dawley rat; settings: rat liver; 250 mg/kg bw/day by gavage, 7 days; vs control
How it was run: as §1

[28] = system: TG; assay: Hepatic mRNA expression; assay type: in vivo, Sprague-Dawley rat; settings: rat liver; 250 mg/kg bw/day by gavage, 7 days; vs control
How it was run: as §1

[29] = system: MYC; assay: Hepatic mRNA expression; assay type: in vivo, Sprague-Dawley rat; settings: rat liver; 250 mg/kg bw/day by gavage, 7 days; compared to the 2,4,6 TBP exposure group
[30] = system: AhR; assay: Hepatic mRNA expression; assay type: in vivo, Sprague-Dawley rat; settings: rat liver; 250 mg/kg bw/day by gavage, 7 days; vs control
How it was run: as §1

[31] = rat

SMILES: Oc1cc(Br)c(Br)cc1Br [2,4,5-TBP, 2,4,5-Tribromophenol]
- share of the total TTBP-TAZ metabolite concentrations ([1]; pH 7.4): 12.6%

SMILES: COc1c(Br)cc(Br)cc1Br [2,4,6-TBA, 2,4,6-tribromoanisole]
- share of the total TTBP-TAZ metabolite concentrations ([1]; pH 7.4): 0.02%

SMILES: Oc1c(Br)cc(Br)cc1Br [2,4,6-TBP, 2,4,6-Tribromophenol]
- PPARδ mRNA expression [2]: significantly downregulated
- VEGF mRNA expression [3]: significantly inhibited
- TSH mRNA expression [4]: significantly induced
- HIF1α mRNA expression [5]: significantly inhibited
- THRβ mRNA expression [6]: significantly inhibited
- LXR mRNA expression [7]: significantly downregulated
- INFγ mRNA expression [8]: significantly decreased
- RXRγ mRNA expression [9]: significantly downregulated
- HOMX1 mRNA expression [10]: significantly inhibited
- RXRβ mRNA expression [11]: significantly downregulated
- RXRα mRNA expression [12]: significantly downregulated
- PXR mRNA expression ([13]; rat liver, 250 mg/kg bw/day by gavage, 7 days, vs control): significantly downregulated
- ANGPTL4 mRNA expression [14]: significantly inhibited
- LPL mRNA expression [15]: significantly inhibited
- PPARγ mRNA expression [16]: significantly downregulated
- CAT mRNA expression [17]: significantly inhibited
- share of the total TTBP-TAZ metabolite concentrations [18]: 87%
- concentration ratio of 2,4,6-TBP to 2,4,5-TBP ([18]; metabolites of TTBP-TAZ incubation): 6.9
- IL-6 mRNA expression [19]: significantly decreased
- PLIN mRNA expression, fold change [20]: 2.4 fold
- SOD1 mRNA expression [21]: significantly inhibited
- relative body, liver, and thyroid weights [22]: No significant difference
- TNFα mRNA expression [23]: significantly decreased

SMILES: Oc1ccc(Br)cc1Br [2,4-DBP, 2,4-dibromophenol]
- share of the total TTBP-TAZ metabolite concentrations [18]: 0.19%

SMILES: Brc1c(Br)c(Br)c(CCc2c(Br)c(Br)c(Br)c(Br)c2Br)c(Br)c1Br [DBDPE, decabromodiphenyl ethane]
- formation of 2,4,6-TBP as a result of biotransformation [24]: not formed
- formation of 2,4,6-TBP as a result of biotransformation [18]: not formed
- excreted in feces [25]: 90%

SMILES: CC(C)(c1cc(Br)c(O)c(Br)c1)c1cc(Br)c(O)c(Br)c1 [TBBPA, tetrabromobisphenol A]
- formation of 2,4,6-TBP as a result of biotransformation [24]: not formed
- formation of 2,4,6-TBP as a result of biotransformation [18]: not formed

SMILES: Brc1cc(Br)c(Oc2nc(Oc3c(Br)cc(Br)cc3Br)nc(Oc3c(Br)cc(Br)cc3Br)n2)c(Br)c1 [TTBP-TAZ, 2,4,6-tris-(2,4,6-tribromophenoxy)-1,3,5-triazine]
- In vitro intrinsic clearance rate (CLint), depletion ([1]; microsomes): 10.3 µL/min/mg
- 2,4,6-TBP formation rate ([1]; pH 7.4): 22.3 µL/min/mg
- VEGF mRNA expression [3]: significantly inhibited
- TSH mRNA expression [4]: significantly induced
- HIF1α mRNA expression [5]: significantly inhibited
- half-life ([24]; Sprague-Dawley, rat, liver microsomes, pH 7.4): 2.2 h
- concentration of 2,4,6-TBP in rat blood ([26]; male, Sprague-Dawley, 7 days): 50 ± 14 μg/g lipid weight (lw)
- concentration of 2,4,6-TBP in rat liver ([26]; male, Sprague-Dawley, 7 days): 270 ± 110 μg/g lipid weight (lw)
- TTBP-TAZ detected in blood samples ([26]; rat): no TTBP-TAZ was detected
- TTBP-TAZ detected in liver samples ([26]; rat): no TTBP-TAZ was detected
- INFγ mRNA expression [8]: significantly reduced
- RXRγ mRNA expression [9]: downregulated significantly
- AOX1 mRNA expression [27]: significantly inhibited
- HOMX1 mRNA expression [10]: significantly inhibited
- TG mRNA expression [28]: inhibition
- RXRβ mRNA expression [11]: downregulated significantly
- RXRα mRNA expression [12]: downregulated significantly
- PXR mRNA expression ([13]; rat, in vivo, 250 mg/kg/day): downregulated significantly
- ANGPTL4 mRNA expression [14]: significantly inhibited
- LPL mRNA expression [15]: significantly inhibited
- MYC mRNA expression [29]: significantly induced
- CAT mRNA expression [17]: significantly inhibited
- half-life ([18]; human, liver microsomes, pH 7.4): 1.1 h
- AhR mRNA expression, fold change compared to control [30]: 18 fold
- 2,4,6-TBP formation rate ([31]; Sprague-Dawley, pH 7.4): 12.8 µL/min/mg
- In vitro intrinsic clearance rate (CLint), depletion ([31]; microsomes): 5.33 µL/min/mg
- PLIN mRNA expression, fold change [20]: 28 fold
- SOD1 mRNA expression [21]: significantly inhibited
- TNFα mRNA expression [23]: significantly reduced
